Assay results as given in ChEMBL document CHEMBL4257452, “A mini-library system to investigate non-essential residues of lipid-phosphatidylserine (PS) binding peptide-peptoid hybrid PPS1” (Medchemcomm, 2017).
Calls of active or inactive are those of the source. No cut-off for these calls is given here. Starred links: 1 amine or outer side, 2 acyl side, 3 side chain; linkers in the order of their positions; H or OH if unused. Positions of bridges follow the written chain, without caps; N, C: chain ends. Non-standard residues stand in square brackets, D forms with d. Residues, ends and D or L forms follow the SMILES beside them. Chains are numbered I, II in the order given. Gly(N-CH2CH2C6H4-4Cl) = O=C(O)CNCCc1ccc(Cl)cc1; Gly(N-piperonyl) = O=C(O)CNCc1ccc2c(c1)OCO2; Gly(Nα-4-Cl-benzyl) = O=C(O)CNCc1ccc(Cl)cc1; N(4-MeOBn)Gly = COc1ccc(CNCC(=O)O)cc1; X3 = CC(c1ccccc1)N(CC(=O)[*:2])[*:1]; Gly(NCH2CH2Ph) = O=C(O)CNCCc1ccccc1; Gly(N-(CH2)3OMe) = COCCCNCC(=O)O; Nrpe = C[C@@H](NCC(=O)O)c1ccccc1; Gly(N-propargyl) = C#CCNCC(=O)O; Gly(N-cPent) = O=C(O)CNC1CCCC1

system: HCC4017; test: Cytotoxicity against human HCC4017 cells assessed as reduction in cell viability at 20 uM after 24 hrs by MTS assay; assay type: functional, cell-based
Procedure, shortened: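 HCC4017 cells (RPMI, 5% FBS) and HBEC-3KT normal lung cells (KSFM with recombinant human EGF and bovine pituitary extract) were plated at 10 000 cells/well in triplicate and left to adhere overnight. They were exposed to 1 or 20 μM compound for 24 h. MTS reagent was then added for 2 h and absorbance read at 490 nm. Viability is % of untreated control wells.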

Compound | Activity
COc1ccc(CN(CC(=O)N(CC(=O)N[C@@H](CCCCN)C(=O)N[C@H](CCCCN)C(=O)N[C@@H](CCSC)C(=O)NCCCC[C@H](NC(=O)[C@H](CCSC)NC(=O)[C@@H](CCCCN)NC(=O)[C@H](CCCCN)NC(=O)CN(Cc2ccc3c(c2)OCO3)C(=O)CN(Cc2ccc(OC)cc2)C(=O)CN(C(=O)CN(Cc2ccc3c(c2)OCO3)C(=O)CN[C@H](C)c2ccccc2)[C@H](C)c2ccccc2)C(N)=O)Cc2ccc3c(c2)OCO3)C(=O)CN(C(=O)CN(Cc2ccc3c(c2)OCO3)C(=O)CN[C@H](C)c2ccccc2)[C@H](C)c2ccccc2)cc1 (I: H-[Nrpe][Gly(N-piperonyl)][Nrpe][N(4-MeOBn)Gly][Gly(N-piperonyl)]K[dK]MK-NH2 / II: H-[Nrpe][Gly(N-piperonyl)][Nrpe][N(4-MeOBn)Gly][Gly(N-piperonyl)]K[dK]M; amide I:9-II:C) | Active
COc1ccc(CN(CC(=O)NC(C)C(=O)NC(CCCCN)C(=O)NC(CCCCN)C(=O)NC(CCSC)C(=O)NCCCCC(NC(=O)C(CCSC)NC(=O)C(CCCCN)NC(=O)C(CCCCN)NC(=O)C(C)NC(=O)CN(Cc2ccc(OC)cc2)C(=O)CN(C(=O)CN(Cc2ccc3c(c2)OCO3)C(=O)CNC(C)c2ccccc2)C(C)c2ccccc2)C(N)=O)C(=O)CN(C(=O)CN(Cc2ccc3c(c2)OCO3)C(=O)CNC(C)c2ccccc2)C(C)c2ccccc2)cc1 (stereo not drawn) (I: H-[X3][Gly(N-piperonyl)][X3][N(4-MeOBn)Gly]AKKMK-NH2 / II: H-[X3][Gly(N-piperonyl)][X3][N(4-MeOBn)Gly]AKKM; amide I:9-II:C; configuration not given here) | Active
COc1ccc(CN(CC(=O)NC(CC(=O)O)C(=O)NC(CCCCN)C(=O)NC(CCCCN)C(=O)NC(CCSC)C(=O)NCCCCC(NC(=O)C(CCSC)NC(=O)C(CCCCN)NC(=O)C(CCCCN)NC(=O)C(CC(=O)O)NC(=O)CN(Cc2ccc(OC)cc2)C(=O)CN(C(=O)CN(Cc2ccc3c(c2)OCO3)C(=O)CNC(C)c2ccccc2)C(C)c2ccccc2)C(N)=O)C(=O)CN(C(=O)CN(Cc2ccc3c(c2)OCO3)C(=O)CNC(C)c2ccccc2)C(C)c2ccccc2)cc1 (stereo not drawn) (I: H-[X3][Gly(N-piperonyl)][X3][N(4-MeOBn)Gly]DKKMK-NH2 / II: H-[X3][Gly(N-piperonyl)][X3][N(4-MeOBn)Gly]DKKM; amide I:9-II:C; configuration not given here) | inactive
COc1ccc(CN(CC(=O)NC(CC(C)C)C(=O)NC(CCCCN)C(=O)NC(CCCCN)C(=O)NC(CCSC)C(=O)NCCCCC(NC(=O)C(CCSC)NC(=O)C(CCCCN)NC(=O)C(CCCCN)NC(=O)C(CC(C)C)NC(=O)CN(Cc2ccc(OC)cc2)C(=O)CN(C(=O)CN(Cc2ccc3c(c2)OCO3)C(=O)CNC(C)c2ccccc2)C(C)c2ccccc2)C(N)=O)C(=O)CN(C(=O)CN(Cc2ccc3c(c2)OCO3)C(=O)CNC(C)c2ccccc2)C(C)c2ccccc2)cc1 (stereo not drawn) (I: H-[X3][Gly(N-piperonyl)][X3][N(4-MeOBn)Gly]LKKMK-NH2 / II: H-[X3][Gly(N-piperonyl)][X3][N(4-MeOBn)Gly]LKKM; amide I:9-II:C; configuration not given here) | Active
COc1ccc(CN(CC(=O)N2CCCC2C(=O)NC(CCCCN)C(=O)NC(CCCCN)C(=O)NC(CCSC)C(=O)NCCCCC(NC(=O)C(CCSC)NC(=O)C(CCCCN)NC(=O)C(CCCCN)NC(=O)C2CCCN2C(=O)CN(Cc2ccc(OC)cc2)C(=O)CN(C(=O)CN(Cc2ccc3c(c2)OCO3)C(=O)CNC(C)c2ccccc2)C(C)c2ccccc2)C(N)=O)C(=O)CN(C(=O)CN(Cc2ccc3c(c2)OCO3)C(=O)CNC(C)c2ccccc2)C(C)c2ccccc2)cc1 (stereo not drawn) (I: H-[X3][Gly(N-piperonyl)][X3][N(4-MeOBn)Gly]PKKMK-NH2 / II: H-[X3][Gly(N-piperonyl)][X3][N(4-MeOBn)Gly]PKKM; amide I:9-II:C; configuration not given here) | Active
COc1ccc(CN(CC(=O)NC(C(=O)NC(CCCCN)C(=O)NC(CCCCN)C(=O)NC(CCSC)C(=O)NCCCCC(NC(=O)C(CCSC)NC(=O)C(CCCCN)NC(=O)C(CCCCN)NC(=O)C(NC(=O)CN(Cc2ccc(OC)cc2)C(=O)CN(C(=O)CN(Cc2ccc3c(c2)OCO3)C(=O)CNC(C)c2ccccc2)C(C)c2ccccc2)C(C)C)C(N)=O)C(C)C)C(=O)CN(C(=O)CN(Cc2ccc3c(c2)OCO3)C(=O)CNC(C)c2ccccc2)C(C)c2ccccc2)cc1 (stereo not drawn) (I: H-[X3][Gly(N-piperonyl)][X3][N(4-MeOBn)Gly]VKKMK-NH2 / II: H-[X3][Gly(N-piperonyl)][X3][N(4-MeOBn)Gly]VKKM; amide I:9-II:C; configuration not given here) | Active
COc1ccc(CN(CC(=O)NC(Cc2ccc(O)cc2)C(=O)NC(CCCCN)C(=O)NC(CCCCN)C(=O)NC(CCSC)C(=O)NCCCCC(NC(=O)C(CCSC)NC(=O)C(CCCCN)NC(=O)C(CCCCN)NC(=O)C(Cc2ccc(O)cc2)NC(=O)CN(Cc2ccc(OC)cc2)C(=O)CN(C(=O)CN(Cc2ccc3c(c2)OCO3)C(=O)CNC(C)c2ccccc2)C(C)c2ccccc2)C(N)=O)C(=O)CN(C(=O)CN(Cc2ccc3c(c2)OCO3)C(=O)CNC(C)c2ccccc2)C(C)c2ccccc2)cc1 (stereo not drawn) (I: H-[X3][Gly(N-piperonyl)][X3][N(4-MeOBn)Gly]YKKMK-NH2 / II: H-[X3][Gly(N-piperonyl)][X3][N(4-MeOBn)Gly]YKKM; amide I:9-II:C; configuration not given here) | Active
COCCCN(CC(=O)NC(CCCCN)C(=O)NC(CCCCN)C(=O)NC(CCSC)C(=O)NCCCCC(NC(=O)C(CCSC)NC(=O)C(CCCCN)NC(=O)C(CCCCN)NC(=O)CN(CCCOC)C(=O)CN(Cc1ccc(OC)cc1)C(=O)CN(C(=O)CN(Cc1ccc2c(c1)OCO2)C(=O)CNC(C)c1ccccc1)C(C)c1ccccc1)C(N)=O)C(=O)CN(Cc1ccc(OC)cc1)C(=O)CN(C(=O)CN(Cc1ccc2c(c1)OCO2)C(=O)CNC(C)c1ccccc1)C(C)c1ccccc1 (stereo not drawn) (I: H-[X3][Gly(N-piperonyl)][X3][N(4-MeOBn)Gly][Gly(N-(CH2)3OMe)]KKMK-NH2 / II: H-[X3][Gly(N-piperonyl)][X3][N(4-MeOBn)Gly][Gly(N-(CH2)3OMe)]KKM; amide I:9-II:C; configuration not given here) | Active
COc1ccc(CN(CC(=O)N(CCc2ccc(Cl)cc2)CC(=O)NC(CCCCN)C(=O)NC(CCCCN)C(=O)NC(CCSC)C(=O)NCCCCC(NC(=O)C(CCSC)NC(=O)C(CCCCN)NC(=O)C(CCCCN)NC(=O)CN(CCc2ccc(Cl)cc2)C(=O)CN(Cc2ccc(OC)cc2)C(=O)CN(C(=O)CN(Cc2ccc3c(c2)OCO3)C(=O)CNC(C)c2ccccc2)C(C)c2ccccc2)C(N)=O)C(=O)CN(C(=O)CN(Cc2ccc3c(c2)OCO3)C(=O)CNC(C)c2ccccc2)C(C)c2ccccc2)cc1 (stereo not drawn) (I: H-[X3][Gly(N-piperonyl)][X3][N(4-MeOBn)Gly][Gly(N-CH2CH2C6H4-4Cl)]KKMK-NH2 / II: H-[X3][Gly(N-piperonyl)][X3][N(4-MeOBn)Gly][Gly(N-CH2CH2C6H4-4Cl)]KKM; amide I:9-II:C; configuration not given here) | Active
COc1ccc(CN(CC(=O)N(CC(=O)NC(CCCCN)C(=O)NC(CCCCN)C(=O)NC(CCSC)C(=O)NCCCCC(NC(=O)C(CCSC)NC(=O)C(CCCCN)NC(=O)C(CCCCN)NC(=O)CN(C(=O)CN(Cc2ccc(OC)cc2)C(=O)CN(C(=O)CN(Cc2ccc3c(c2)OCO3)C(=O)CNC(C)c2ccccc2)C(C)c2ccccc2)C2CCCC2)C(N)=O)C2CCCC2)C(=O)CN(C(=O)CN(Cc2ccc3c(c2)OCO3)C(=O)CNC(C)c2ccccc2)C(C)c2ccccc2)cc1 (stereo not drawn) (I: H-[X3][Gly(N-piperonyl)][X3][N(4-MeOBn)Gly][Gly(N-cPent)]KKMK-NH2 / II: H-[X3][Gly(N-piperonyl)][X3][N(4-MeOBn)Gly][Gly(N-cPent)]KKM; amide I:9-II:C; configuration not given here) | Active
C#CCN(CC(=O)NC(CCCCN)C(=O)NC(CCCCN)C(=O)NC(CCSC)C(=O)NCCCCC(NC(=O)C(CCSC)NC(=O)C(CCCCN)NC(=O)C(CCCCN)NC(=O)CN(CC#C)C(=O)CN(Cc1ccc(OC)cc1)C(=O)CN(C(=O)CN(Cc1ccc2c(c1)OCO2)C(=O)CNC(C)c1ccccc1)C(C)c1ccccc1)C(N)=O)C(=O)CN(Cc1ccc(OC)cc1)C(=O)CN(C(=O)CN(Cc1ccc2c(c1)OCO2)C(=O)CNC(C)c1ccccc1)C(C)c1ccccc1 (stereo not drawn) (I: H-[X3][Gly(N-piperonyl)][X3][N(4-MeOBn)Gly][Gly(N-propargyl)]KKMK-NH2 / II: H-[X3][Gly(N-piperonyl)][X3][N(4-MeOBn)Gly][Gly(N-propargyl)]KKM; amide I:9-II:C; configuration not given here) | Active
COc1ccc(CN(CC(=O)N(CCc2ccccc2)CC(=O)NC(CCCCN)C(=O)NC(CCCCN)C(=O)NC(CCSC)C(=O)NCCCCC(NC(=O)C(CCSC)NC(=O)C(CCCCN)NC(=O)C(CCCCN)NC(=O)CN(CCc2ccccc2)C(=O)CN(Cc2ccc(OC)cc2)C(=O)CN(C(=O)CN(Cc2ccc3c(c2)OCO3)C(=O)CNC(C)c2ccccc2)C(C)c2ccccc2)C(N)=O)C(=O)CN(C(=O)CN(Cc2ccc3c(c2)OCO3)C(=O)CNC(C)c2ccccc2)C(C)c2ccccc2)cc1 (stereo not drawn) (I: H-[X3][Gly(N-piperonyl)][X3][N(4-MeOBn)Gly][Gly(NCH2CH2Ph)]KKMK-NH2 / II: H-[X3][Gly(N-piperonyl)][X3][N(4-MeOBn)Gly][Gly(NCH2CH2Ph)]KKM; amide I:9-II:C; configuration not given here) | Active
COc1ccc(CN(CC(=O)N(CC(=O)NC(CCCCN)C(=O)NC(CCCCN)C(=O)NC(CCSC)C(=O)NCCCCC(NC(=O)C(CCSC)NC(=O)C(CCCCN)NC(=O)C(CCCCN)NC(=O)CN(Cc2ccc(Cl)cc2)C(=O)CN(Cc2ccc(OC)cc2)C(=O)CN(C(=O)CN(Cc2ccc3c(c2)OCO3)C(=O)CNC(C)c2ccccc2)C(C)c2ccccc2)C(N)=O)Cc2ccc(Cl)cc2)C(=O)CN(C(=O)CN(Cc2ccc3c(c2)OCO3)C(=O)CNC(C)c2ccccc2)C(C)c2ccccc2)cc1 (stereo not drawn) (I: H-[X3][Gly(N-piperonyl)][X3][N(4-MeOBn)Gly][Gly(Nα-4-Cl-benzyl)]KKMK-NH2 / II: H-[X3][Gly(N-piperonyl)][X3][N(4-MeOBn)Gly][Gly(Nα-4-Cl-benzyl)]KKM; amide I:9-II:C; configuration not given here) | Active
